# Screening results as filed in PubChem BioAssay.
# M1 ag parental: M1 agonist counterscreen hit in parental CHO-K1 cells; Fluo-8 calcium fluorescence; scaled to maximal ATP response, vehicle zero; activation, % at 3 µM; 360,000 tested, 0.48% active; AID 602248; in the data active = activation above about 15%;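 note: untransfected CHO-K1 host cells lacking M1 receptor as counterscreen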
# CHO-K1 Ca PAM: M1 PAM counterscreen hit in parental CHO-K1 cells | ATP EC20, Fluo-8 calcium fluorescence; 0% at ATP EC20, 100% at ATP max | activation, % at 3 µM | 360,000 tested, 0.02% active | AID 602247;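 active = activation above the run cutoff, the mean activation of all test compounds plus 3 SD, cut at about 40% in these data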;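 note: peak over basal fluorescence ratio in a 140 s read after ATP addition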
# OX1R antag-1: antagonists of human orexin 1 receptor (OX1R); O43613; OX1R-expressing cells, FRET antagonist read-out; inhibition, % at 6.6 µM; 330,000 tested, 1.8% active; AID 485270; in the data active = inhibition mostly above about 38%, no sharp cut-off; inactive = mostly below about 40%;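 note: 0% = agonist challenge alone and 100% = reference antagonist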
# Target sequence (O43613 whole entry, looked up): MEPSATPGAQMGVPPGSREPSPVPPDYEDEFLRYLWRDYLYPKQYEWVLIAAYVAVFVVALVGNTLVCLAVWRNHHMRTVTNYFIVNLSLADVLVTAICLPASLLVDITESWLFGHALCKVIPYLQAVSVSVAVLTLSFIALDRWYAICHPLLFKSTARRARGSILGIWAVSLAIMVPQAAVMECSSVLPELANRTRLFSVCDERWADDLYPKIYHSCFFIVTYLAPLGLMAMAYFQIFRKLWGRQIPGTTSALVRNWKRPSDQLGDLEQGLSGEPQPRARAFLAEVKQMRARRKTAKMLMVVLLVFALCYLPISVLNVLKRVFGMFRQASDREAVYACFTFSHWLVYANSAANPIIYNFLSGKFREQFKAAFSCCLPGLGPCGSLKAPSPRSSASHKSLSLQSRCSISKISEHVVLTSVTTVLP
# CHO-K1 Ca antag: nonselective inhibitor or artifact in parental CHO-K1 cells; ATP-induced calcium, Fluo-8 fluorescence; inhibition, % at 3 µM; 360,000 tested, 0.6% active; AID 602250;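 active = inhibition above a per-plate cutoff, the plate's mean sample inhibition plus 3 SD, cut at about 24% in these data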;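 note: 0% = DMSO plus EC80 ATP and 100% = DMSO alone without ATP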
# OX1R antag-2: human HCRTR1 antagonism; O43613; CHO/OX1R cells, Fluo-8 calcium fluorescence, orexin A; inhibition, % at 5 µM; 330,000 tested, 0.43% active; AID 434989;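 active = inhibition above its plate's threshold, mean inhibition of all tested compounds on the plate plus 3 SD, cut at about 37% in these data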;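 note: 0% = orexin A challenge wells and 100% = SB-334867-A antagonist wells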
# CHO parental Ca: counter-screen for OX1R antagonists: effect in parental CHO cells; parental CHO-K1, ATP-induced calcium, Fluo-8 fluorescence; inhibition, % at 5.6 µM; 330,000 tested, 0.63% active;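 active = inhibition above that plate's mean sample inhibition plus 3 SD, cut at about 26% in these data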;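 note: 0% = ATP-challenged DMSO wells and 100% = DMSO wells without ATP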
#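 Measured by: calcium-sensitive Fluo-8 fluorescence / Test system: CHO parental line / Controls: ATP-challenged DMSO wells low, unchallenged DMSO wells high / Measure: % inhibition / Compound: single nominal dose of 5.6 µM per compound / Replicates: single well per compound, no replicates / Reagent: ATP as calcium-mobilizing challenge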
# The depositor's hits bear a star; . = no result given. Sampled rows, rich in hits. Any-hit rate of the full collection: about 2.9%.
SMILES,M1 ag parental,CHO-K1 Ca PAM,OX1R antag-1,CHO-K1 Ca antag,OX1R antag-2,CHO parental Ca
CCOc1ccccc1C(=O)Nc1ccc(-n2nncc2C(C)(C)C)cc1,1,9,16,-12,-32,-13
Nn1cnnc1N/N=C/c1ccc(Cl)c([N+](=O)[O-])c1,6,-2,61*,5,-9,-26
Cc1ccc(S(=O)(=O)Nc2ccc(O)c3ccccc23)c(C)c1,1,-28,.,27*,.,.
COc1ccc(S(=O)(=O)N(C)c2ccc(C(=O)N3CCC(C(N)=O)CC3)cc2)cc1OC,-1,-11,2,25*,-3,-9
CCOC(=O)N1CCN(C(=O)c2cc(COc3ccc4ncccc4c3)on2)CC1,4,-13,12,25*,22,28*
O=C(CCC1CCCN(C2C3CC4CC(C3)CC2C4)C1)NCc1ccc(F)c(F)c1 (stereo not drawn),0,12,18,-5,-19,-18
Cc1nc2ccccc2cc1OCc1ccc(Cl)cc1,5,8,41*,15,0,50*
CCSc1nc(N)c2c(C)c(C)sc2n1,0,19,34,-9,-31,-5
CN(CCOc1ccccc1)C(=O)c1cc([N+](=O)[O-])ccc1N1CCOCC1,0,-18,41,6,-19,-10
NC(=O)C1(Nc2ccc(Cl)cc2)CCCC1,2,16,.,-12,.,.
CCc1nnc(N/N=C/c2ccc(N3CCC(C)CC3)c([N+](=O)[O-])c2)n1N,-1,17,60*,-15,-2,-9
CCCCNC(=O)c1cc2cc(CC)ccc2[nH]1,0,-11,16,8,-28,-13
CN(C)CC1CCCCC1OC(=O)c1ccc(S(=O)(=O)N(C)c2ccccc2)cc1 (stereo not drawn),5,-2,10,2,-23,-5
Cc1cccc[n+]1CC(=O)c1ccc(NC(=O)c2ccccc2)cc1,0,13,15,-6,-4,-5
Cc1cc(NC(=O)CC2(CC(=O)O)CCCC2)n(C)n1,0,24,7,-17,-11,-8
COc1cc(/C=C(\C#N)c2nc3ccccc3[nH]2)ccc1OC(=O)c1ccco1,8,19,71*,-10,14,2
Cc1ccc(C(=O)NCC(=O)OCc2nnc(-c3ccc([N+](=O)[O-])cc3)o2)s1,2,6,38*,-20,-17,-14
CCOC(=O)c1ccccc1NC(=O)COC(=O)c1cc([N+](=O)[O-])ccc1N1CCOCC1,2,12,43,6,-12,-9
O=C(NNC(=O)c1ccccc1OCc1ccccc1Cl)c1csc(N2CCOCC2)n1,5,4,43,-5,-27,-10
O=C(CN1CCN(S(=O)(=O)c2ccc3c(c2)OCCCO3)CC1)N1CCc2ccccc21,0,-4,.,-8,.,.
CN(C(=O)CN1C(=O)c2ccc([N+](=O)[O-])cc2C1=O)C1CCCCC1,0,11,64*,-8,-7,-9
Cc1cc2nc(C3CCCN(C(=S)Nc4ccccc4C)C3)[nH]c2cc1C (stereo not drawn),0,21,16,-21,1,-17
Cc1cccc(NC(=O)CSCC(=O)N(CCC(C)C)c2c(N)n(Cc3ccccc3)c(=O)[nH]c2=O)c1,0,-1,29,-4,-12,-19
c1ccc2c(c1)Cn1c-2nc2ccccc21,0,6,38,7,-1,-12
Cc1cccn2cc(CNC(=O)C3CCCCC3)nc12,19*,0,14,14,-27,-20
SMILES,M1 ag parental,CHO-K1 Ca PAM,OX1R antag-1,CHO-K1 Ca antag,OX1R antag-2,CHO parental Ca
CN(c1ccccc1C(=O)Nc1ccccc1C(=O)NCc1ccco1)S(C)(=O)=O,0,-8,22,35*,-4,-9
COc1ccc(CCNC(=O)CN2C(=O)NC(c3ccccc3)(c3ccccc3)C2=O)cc1,2,4,36*,-8,24,-16
CCOC(=O)C1CCN(c2ncnc3c2oc2ccccc23)CC1,11,5,62*,4,19,-9
NC(=O)CSc1nnc(-c2ccc([N+](=O)[O-])cc2)o1,0,-8,55*,-8,-11,12
CC(=O)Nc1ccc(N=Nc2ccccc2)cc1[N+](=O)[O-],2,11,.,-2,.,.
CC(C)Cc1nc2ccccc2[nH]1,3,-19,7,6,-21,-5
Cc1ccc(NC(=O)C2CCN(S(=O)(=O)c3c(C)nn(C)c3C)CC2)c(Cl)c1,2,16,2,37*,-13,-9
CCCN(C(=O)CCl)C1=CCCCC1,1,11,2,-12,-17,5
COc1ccc(COCC(O)CN2CCCCC2)cc1OC (stereo not drawn),0,17,2,5,-6,-2
O=C(COc1ncnc2ccccc12)Nc1cc([N+](=O)[O-])ccc1F,17*,6,24,3,-29,-22
O=C(Cn1cnc2ccccc21)NCc1ccccc1,4,17,2,-16,13,-16
Cc1onc(-c2ccccc2)c1C(=O)Nc1ncc([N+](=O)[O-])s1,16*,4,26,12,-3,5
COC(=O)c1c(C)[nH]c(C(=O)C(C)OC(=O)C2CC(=O)N(c3ccc(C)cc3)C2)c1C (stereo not drawn),13,-6,7,2,66*,46*
O=C(c1cccc(S(=O)(=O)N2CCc3ccccc32)c1)N1CCN(c2ccccc2)CC1,2,6,.,-1,.,.
C=CCSc1nc(N)c2c(C)c(C)sc2n1,1,17,46*,-8,-13,-13
CC(Sc1ncccn1)C(=O)N1CCc2ccccc21 (stereo not drawn),0,10,.,-14,.,.
O=C(Nc1ccc(Cl)cc1)NC1CCCCC1Cc1ccco1 (stereo not drawn),8,8,47*,16,-2,14
COc1cccc(CN(C)C(=O)c2ccc(OCC(=O)Nc3cccc(C(F)(F)F)c3)c(OC)c2)c1,12,-25,38,19,52*,65*
COc1ccc(/C=C/C(=O)OCC(=O)Nc2cc(C(N)=O)cc(C(N)=O)c2)cc1,11,-15,27,25*,-8,-4
CCN(CC(=O)Nc1c(F)cccc1F)C(=O)CN1C(=O)NC2(CCCC2)C1=O,4,5,2,6,-18,5
CCOC(=O)CNC(=O)C1(NC(=O)CNC(=O)OCc2ccccc2)CCCC1,0,2,.,-7,.,.
